In assay [1] the test system is Plasmodium falciparum. Put plainly: Substrate affinity for Plasmodium falciparum 68 neutral proteinase. The class given is functional. The essentials:
(§1)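 Pf 68 proteinase purified from FcR-3 schizonts, incubated with peptidyl-AEC substrates (0.5-2.0 mM) in 50 mM Tris-HCl pH 7.4, 30 min at 37 °C. Free AEC extracted into ethyl acetate, fluorescence read at ex 370/em 430 nm. A 10 μg/mL trypsin total-release digest served as reference. Km and rates from Lineweaver-Burk plots; Vrel is the rate relative to S-1.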

In assay [2] the test system is Plasmodium falciparum. Put plainly: Relative rate of hydrolysis by Plasmodium falciparum 68 neutral proteinase. The class given is functional. The essentials: as §1
In assay [3] the test system is Plasmodium falciparum. Briefly: In vitro inhibition of Plasmodium falciparum 68 neutral proteinase activity by reinvasion of red blood cells. The class given is functional, organism-based. The essentials: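 Synchronized schizonts (44-48 h) from a 4-h synchronized culture, collected by Plasmagel, added to washed healthy erythrocytes at 5% hematocrit to 4-5% parasitemia, with peptide in complete medium with 5% serum. Incubated 4-6 h in a candle jar. New rings counted on Giemsa smears (5000 RBC). Inhibition = 100 − (R/R0 × 100). IC50 from 6-h runs, 5% initial segmenters, triplicate.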

In assay [4] the test system is Plasmodium falciparum. Put plainly: Inhibitory activity against Plasmodium falciparum 68 neutral proteinase. The class given is functional. The essentials: (§2)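 Purified Pf 68 proteinase (FcR-3 schizonts; chromatofocusing then gel filtration; 20 μL extract). Inhibitors at 0.005-1 mM preincubated with 0.19 mM GlcA-Val-Leu-Gly-Lys-AEC in 50 mM Tris-HCl pH 7.4, then 30 min at 37 °C. Released AEC extracted into ethyl acetate, fluorescence read at ex 370/em 430 nm. Enzyme-free control for each inhibitor. I50 read from the activity-versus-concentration plot.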

Assay [5] relates to Plasmodium falciparum. Briefly: Inhibitory activity against Plasmodium falciparum 68 neutral proteinase. The class given is functional. As to conditions: read-out: I50. The essentials: as §2
The subject of assay [6] is Plasmodium falciparum. Briefly: Reaction velocity for Plasmodium falciparum 68 neutral proteinase. It counts as functional. In short, it runs like this:
as §1

Structures are written as SMILES. Square brackets hold non-standard residues; d marks the D form. Peptide text beside a SMILES is read from it. * marks the point of attachment. NH(9-Et-carbazol-3-yl) = CCn1c2ccccc2c2cc(N*)ccc21; X1 = O=C(C(O)C(O)C(O)C(O)CO)*; Boc = CC(C)(C)OC(=O)*; Sar = CNCC(=O)O Bounds are passed on as bounds.

Consider 26 molecules from ChEMBL document CHEMBL1125768, “Peptide derivatives specific for a Plasmodium falciparum proteinase inhibit the human erythrocyte invasion by merozoites” (J Med Chem, 1991).

As for `CCn1c2ccccc2c2cc(NC(=O)[C@H](CCCCN)NC(=O)CNC(=O)[C@H](CC(C)C)NC(=O)[C@@H](NC(=O)C(O)C(O)C(O)C(O)CO)[C@@H](C)O)ccc21` (some centres not stated) (X1-TLGK-{NH(9-Et-carbazol-3-yl)}), the Km with Plasmodium falciparum [1] is 770 µM. In the assay on Plasmodium falciparum [2], the Vrel came out at 74.
`CCNC(=O)[C@H](C)NC(=O)CNC(=O)[C@H](CC(C)C)NC(=O)[C@@H](NC(=O)[C@H](O)[C@@H](O)[C@H](O)[C@H](O)CO)C(C)C`: the IC50 in the assay on Plasmodium falciparum [3] was over 10000 µM; in the assay with Plasmodium falciparum [5], over 2000 µM. The inhibition constant Ki with Plasmodium falciparum [4] is over 2500 µM.
In the case of `CCn1c2ccccc2c2cc(NC(=O)[C@H](CCCCN)NC(=O)CNC(=O)[C@H](CC(C)C)NC(=O)[C@@H](NC(=O)C(O)C(O)C(O)C(O)CO)C(C)C)ccc21` (some centres not stated) (X1-VLGK-{NH(9-Et-carbazol-3-yl)}), the Km in the assay on Plasmodium falciparum [1] was 380 µM. This molecule gave a Vm with Plasmodium falciparum [6] of 35 uM ml-1. For the same molecule, the Vrel in the assay on Plasmodium falciparum [2] is given as 100.
As to `CCn1c2ccccc2c2cc(NC(=O)[C@H](CCCCN)NC(=O)CNC(=O)[C@@H](NC(=O)[C@@H](NC(=O)C(O)C(O)C(O)C(O)CO)C(C)C)[C@@H](C)O)ccc21` (some centres not stated) (X1-VTGK-{NH(9-Et-carbazol-3-yl)}), the Km in the assay with Plasmodium falciparum [1] worked out at 1250 µM. Besides, in the assay on Plasmodium falciparum [2], the Vrel was found to be 26.
Regarding `CCN(CC)C(=O)[C@H](CCCCN)NC(=O)CNC(=O)[C@H](CC(C)C)NC(=O)[C@@H](NC(=O)[C@H](O)[C@@H](O)[C@H](O)[C@H](O)CO)C(C)C`, the IC50 was over 10000 µM in the assay with Plasmodium falciparum [3] and over 2000 µM in the assay on Plasmodium falciparum [5]. The molecule also showed a Ki in the assay with Plasmodium falciparum [4] of over 2500 µM.
Turning to `CC(C)C[C@H](NC(=O)[C@@H](NC(=O)[C@H](O)[C@@H](O)[C@H](O)[C@H](O)CO)C(C)C)C(=O)NCC(=O)N[C@@H](CCCCN)C(=O)N(C)CC(=O)O`, the inhibition constant (Ki) in the assay with Plasmodium falciparum [4] amounted to 250 µM. In the assay on Plasmodium falciparum [5], the IC50 worked out at 320 µM.
As for `CCn1c2ccccc2c2cc(NC(=O)[C@H](CCCCN)NC(=O)CNC[C@@H](NC(=O)C(O)C(O)C(O)C(O)CO)C(C)O)ccc21` (some centres not stated), the Michaelis constant (Km) in the assay with Plasmodium falciparum [1] came to 5600 µM. For the same molecule, the Vrel in the assay on Plasmodium falciparum [2] was determined as 23.
On to `CCn1c2ccccc2c2cc(NC(=O)[C@H](CCCCN)NC(=O)CNC(=O)[C@H](CC(C)C)NC(=O)[C@@H](NC(=O)OC(C)(C)C)C(C)C)ccc21` (Boc-VLGK-{NH(9-Et-carbazol-3-yl)}), for which, in the assay on Plasmodium falciparum [1], the Km amounted to 1140 µM. This molecule also had a Vrel in the assay on Plasmodium falciparum [2] of 11.
With `CCn1c2ccccc2c2cc(NC(=O)[C@H](CCCCN)NC(=O)CNC(=O)[C@H](CC(C)C)NC(=O)[C@H](CO)NC(=O)C(O)C(O)C(O)C(O)CO)ccc21` (some centres not stated) (X1-SLGK-{NH(9-Et-carbazol-3-yl)}), the Michaelis-Menten constant (Km) in the assay with Plasmodium falciparum [1] amounted to 1140 µM. Also, the Vrel in the assay with Plasmodium falciparum [2] turned out to be 17.
As for `CCn1c2ccccc2c2cc(NC(=O)[C@H](CCCCN)NC(=O)CNC(=O)[C@H](COC(=O)c3ccccc3)NC(=O)C(O)C(O)C(O)C(O)CO)ccc21` (some centres not stated), the Km in the assay on Plasmodium falciparum [1] is over 10000 µM. In the assay with Plasmodium falciparum [2], this molecule showed a Vrel of under 3.
In the case of `CC[C@H](C)[C@H](NC(=O)C(O)C(O)C(O)C(O)CO)C(=O)N[C@H](C(=O)NCC(=O)N[C@@H](CCCCN)C(=O)Nc1ccc2c(c1)c1ccccc1n2CC)C(C)C` (some centres not stated) (X1-IVGK-{NH(9-Et-carbazol-3-yl)}), the Km in the assay with Plasmodium falciparum [1] was determined as 950 µM. This molecule had a Vrel with Plasmodium falciparum [2] of 43.
As for `CCn1c2ccccc2c2cc(NC(=O)[C@H](CCCCN)NC(=O)CN(C)C(=O)[C@H](CC(C)C)NC(=O)[C@@H](NC(=O)C(O)C(O)C(O)C(O)CO)C(C)C)ccc21` (some centres not stated) (X1-VL[Sar]K-{NH(9-Et-carbazol-3-yl)}), the Km in the assay with Plasmodium falciparum [1] amounted to 1670 µM. The same molecule had a Vrel in the assay with Plasmodium falciparum [2] of 80.
In the case of `CC(C)C[C@H](NC(=O)[C@@H](NC(=O)[C@H](O)[C@@H](O)[C@H](O)[C@H](O)CO)C(C)C)C(=O)NCC(=O)N[C@@H](CCCCN)C(=O)O`, the figures for the IC50 in the assay with Plasmodium falciparum [3] and in the assay with Plasmodium falciparum [5] were over 10000 µM and over 2000 µM, respectively. In addition, in the assay with Plasmodium falciparum [4], the inhibition constant (Ki) was over 2500 µM.
Turning to `CCn1c2ccccc2c2cc(NC(=O)[C@H](CCCCN)NC(=O)[C@H](C)NC(=O)[C@H](C)NC(=O)[C@H](C)NC(=O)C(O)C(O)C(O)C(O)CO)ccc21` (some centres not stated) (X1-AAAK-{NH(9-Et-carbazol-3-yl)}), in the assay with Plasmodium falciparum [1], the Michaelis-Menten constant (Km) turned out to be 5000 µM. In the assay on Plasmodium falciparum [2], this molecule showed a Vrel of 29.
On to `CC(C)C[C@H](NC(=O)[C@@H](NC(=O)[C@H](O)[C@@H](O)[C@H](O)[C@H](O)CO)C(C)C)C(=O)NCC(=O)N[C@@H](CCCCN)C(=O)N1CCC[C@H]1C(=O)O`, for which, in the assay with Plasmodium falciparum [4], the inhibition constant Ki is over 2500 µM. Also, in the assay on Plasmodium falciparum [5], the IC50 is over 2000 µM.
For `CC(C)C[C@H](NC(=O)[C@@H](NC(=O)[C@H](O)[C@@H](O)[C@H](O)[C@H](O)CO)C(C)C)C(=O)N(C)CC(=O)N[C@@H](CCCN=C(N)N)C(=O)N(C)CC(=O)O`, the Ki in the assay on Plasmodium falciparum [4] came out at 2500 µM. In addition, the IC50 in the assay with Plasmodium falciparum [5] was 2000 µM.
With `CCNC(=O)CNC(=O)[C@H](CCCN=C(N)N)NC(=O)[C@@H]1CCCN1C(=O)[C@H](CC(=O)O)NC(=O)OC(C)(C)C` (Boc-DPRG-NHEt), the Ki with Plasmodium falciparum [4] is over 2500 µM. Moreover, in the assay on Plasmodium falciparum [5], the IC50 is over 2000 µM.
Take `CCn1c2ccccc2c2cc(NC(=O)[C@H](CCCCN)NC(=O)CNC(=O)[C@H](CO)NC(=O)C(O)C(O)C(O)C(O)CO)ccc21` (some centres not stated): the Michaelis constant (Km) with Plasmodium falciparum [1] was found to be 730 µM. The molecule also showed a Vrel in the assay with Plasmodium falciparum [2] of 140.
For `CCn1c2ccccc2c2cc(NC(=O)[C@H](CCCN=C(N)N)NC(=O)CNC(=O)[C@H](CO)NC(=O)C(O)C(O)C(O)C(O)CO)ccc21` (some centres not stated) the same measures were over 10000 µM and under 3.
For the molecule `CCn1c2ccccc2c2cc(NC(=O)[C@H](CCCN=C(N)N)NC(=O)CNC(=O)[C@H](CC(C)C)NC(=O)[C@@H](NC(=O)C(O)C(O)C(O)C(O)CO)C(C)C)ccc21` (some centres not stated) (X1-VLGR-{NH(9-Et-carbazol-3-yl)}), in the assay on Plasmodium falciparum [1], the Km worked out at 400 µM. Besides, the Vrel with Plasmodium falciparum [2] worked out at 89.
`CCNC(=O)CNC(=O)[C@H](CCCN=C(N)N)NC(=O)[C@H](Cc1ccccc1)NC(=O)[C@H](CC(=O)O)NC(C)=O` (Ac-DFRG-NHEt) had an IC50 in the assay with Plasmodium falciparum [3] of over 10000 µM. In the assay with Plasmodium falciparum [4], this molecule had an inhibition constant (Ki) of over 2500 µM.
In the case of `CCNC(=O)[C@H](CCCCN)NC(=O)CNC(=O)[C@H](CC(C)C)NC(=O)[C@@H](NC(=O)[C@H](O)[C@@H](O)[C@H](O)[C@H](O)CO)C(C)C`, the IC50 came out at 900 µM in the assay on Plasmodium falciparum [3] and 470 µM in the assay with Plasmodium falciparum [5]. Moreover, in the assay with Plasmodium falciparum [4], the Ki turned out to be 480 µM.
With `CC(C)C[C@H](NC(=O)[C@@H](NC(=O)[C@H](O)[C@@H](O)[C@H](O)[C@H](O)CO)C(C)C)C(=O)NCC(=O)N[C@@H](CCCN=C(N)N)C(=O)N(C)CC(=O)O`, in the assay on Plasmodium falciparum [4], the affinity, expressed as Ki, was 1220 µM. Also, in the assay on Plasmodium falciparum [5], the IC50 is 1000 µM.
The matching figures for `CC(C)C[C@H](NC(=O)[C@@H](NC(=O)[C@H](O)[C@@H](O)[C@H](O)[C@H](O)CO)C(C)C)C(=O)NCC(=O)N[C@@H](CCCCN)C(=O)NC(CO)CO`: 1460 µM and 1500 µM.
Turning to `CCn1c2ccccc2c2cc(NC(=O)[C@H](CCCCN)NC(=O)CNC[C@H](CC(C)C)NC(=O)[C@H](N)C(C)C)ccc21`, in the assay on Plasmodium falciparum [1], the Km was over 10000 µM. In the assay on Plasmodium falciparum [2], this molecule came in with a Vrel of under 3.
The matching figures for `CC[C@H](C)[C@H](NC(=O)C(O)C(O)C(O)C(O)CO)C(=O)N[C@H](CNCC(=O)N[C@@H](CCCN=C(N)N)C(=O)Nc1ccc2c(c1)c1ccccc1n2CC)C(C)C` (some centres not stated): 6250 µM and 3.

A word on the Km: it is the concentration of substrate that gives half-maximal velocity. One may read the Ki as the dissociation constant of the complex between target and ligand, obtained from inhibition or displacement. A low value points to higher affinity.
